# Only some compounds are listed: those with a hit (about 1.9% of all), similar ones and a draw of the others.
# PLC-gamma1 inh – PLC-gamma1 (human) inhibition, primary screen | inhibition, % at 12.2 µM | AID 720700 | 370,000 compounds, 0.84% hits | purified PLC-gamma1, fluorogenic substrate, fluorescence
# Arrestin-AP2 inh – blocks beta-arrestin peptide binding to AP2 adaptin; FITC-arrestin peptide / GST-AP2 beads, flow cytometry; AP2 beta2 appendage carries R879A mutation; inhibition, % at 10 µM; 340,000 compounds, 0.31% hits;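 active = inhibition above a set limit, near 3 SD of compounds lacking own fluorescence, cut at about 54% in these data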;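 note: plate controls were DMSO wells for no effect and 5 µM unlabelled arrestin peptide for full effect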
#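 Measured by: flow cytometry, FL1 (488/535 nm); Material: AP2 appendage R879A on GSH beads; Evaluation: percent response; Timing: pre-incubation 12 min, peptide binding 1 h, room temperature; Also added: 50 nM FITC-arrestin peptide; Medium: PBS with 0.05% Tween 20 and 0.1% BSA.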
# PLC-beta3 inh – blocks human PLC-beta3 enzyme activity; Q01970; inhibition, % at 12.2 µM; 370,000 compounds, 0.18% hits; Purified PLC-beta3, fluorogenic substrate, fluorescence; in the data active = inhibition above about 11%;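 note: 0% = median of compound wells on plate and 100% = full blocker control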
# HGIII-sPLA2 inh – Blocks human group III sPLA2 activity | QFRET BODIPY PC-A2 liposome hydrolysis, fluorescence | AID 743126 | inhibition, % at 12.2 µM | 370,000 compounds, 0.56% hits | Q9NZ20;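 active = inhibition above mean plus 3 SD of compounds lying within the high and low control bounds, cut at about 19% in these data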;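 note: 0% = median of test compound wells and 100% = no enzyme DMSO wells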
# Target sequence (Q9NZ20 whole entry, looked up): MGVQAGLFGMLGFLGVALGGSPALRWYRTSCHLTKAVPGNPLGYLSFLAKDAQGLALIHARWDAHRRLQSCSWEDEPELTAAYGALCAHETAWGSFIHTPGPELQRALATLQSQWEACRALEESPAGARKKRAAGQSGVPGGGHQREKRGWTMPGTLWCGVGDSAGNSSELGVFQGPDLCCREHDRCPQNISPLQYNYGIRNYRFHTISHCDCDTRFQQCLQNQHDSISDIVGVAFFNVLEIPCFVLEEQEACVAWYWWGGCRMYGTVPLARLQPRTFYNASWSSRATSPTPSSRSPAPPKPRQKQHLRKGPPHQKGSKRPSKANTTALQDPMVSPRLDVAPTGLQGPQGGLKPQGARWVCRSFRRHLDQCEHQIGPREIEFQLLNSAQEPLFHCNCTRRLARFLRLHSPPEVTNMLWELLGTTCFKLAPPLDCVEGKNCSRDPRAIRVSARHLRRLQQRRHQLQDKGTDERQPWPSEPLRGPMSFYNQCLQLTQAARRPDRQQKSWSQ
# procasp7 counter – counter-screen: procaspase-7 (human) activation | 330,000 compounds, 0.093% hits | activation, % at 8.5 µM | recombinant procaspase-7, Ac-DEVD-pNA absorbance 405 nm; D23A/D198A/D206A triple mutant, cannot self-cleave; scale: DMSO 0, 5 µM enzyme 100 | P55210;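 active = percent activation above the screen-wide mean plus 3 SD, cut at about 25% in these data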
#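 Assay system: Uncleavable procaspase-7 mutant enzyme | Input: 2 µM procaspase-7 mutant as dispensed | Timing: 1 h compound preincubation, 2 h substrate cleavage, 25 °C | Repeats: One well per compound | Control set: DMSO wells as 0%, DMSO with 5 µM added PC-7 as 100% | Technique: Epi-absorbance of released pNA at 405 nm, two timepoints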
# proCasp3 act – activates human procaspase-3; recombinant procaspase-3 D3A, Ac-DEVD-pNA absorbance 405 nm; activation, % at 8.5 µM; 330,000 compounds, 0.11% hits;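 active = activation above the mean of all tested compounds plus 3 SD, cut at about 21% in these data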;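 note: 0% = DMSO alone and 100% = DMSO wells spiked with extra 5 µM PC-3 D3A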
# Target sequence (P42574 whole entry D9A/D28A/D175A): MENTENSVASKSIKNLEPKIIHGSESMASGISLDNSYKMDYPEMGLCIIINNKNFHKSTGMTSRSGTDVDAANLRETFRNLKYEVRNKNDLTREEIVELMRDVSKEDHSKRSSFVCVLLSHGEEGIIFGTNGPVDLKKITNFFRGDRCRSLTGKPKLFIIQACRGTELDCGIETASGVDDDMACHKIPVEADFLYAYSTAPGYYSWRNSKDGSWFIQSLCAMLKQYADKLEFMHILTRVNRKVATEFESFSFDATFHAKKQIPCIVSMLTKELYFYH
#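 material = Procaspase-3 D3A mutant | probe or stimulus = Ac-DEVD-pNA | compound = single dose, 8.5 µM nominal compound, 0.8% DMSO | timing = 1 h preincubation, 2 h reaction | measured by = 405 nm absorbance of p-nitroaniline, reads at 0 and 120 min | benchmarks = DMSO-only low control, 5 µM PC-3 D3A high control | repeats = singlicate, each compound tested once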
# Arr-AP2 CP1 – blocks beta-arrestin peptide binding to human AP2; shares compounds with Arrestin-AP2 inh; GST-AP2 beads, FITC arrestin peptide binding, flow cytometry; GST-fused beta2-adaptin appendage, R879A mutant; inhibition, % at 10 µM; 1,300 compounds, 2% hits;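 active = inhibition above a set limit, roughly 3 SD of non-fluorescent compound noise, cut at about 38% in these data; inactive = inhibition at or below that limit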;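 note: loss of bead fluorescence from 50 nM FITC arrestin peptide bound to appendage; 0% = negative control wells and 100% = excess unlabelled arrestin peptide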
# GST-FITC bead – disrupts GST binding to glutathione beads, arrestin-AP2 artifact; shares compounds with Arrestin-AP2 inh; GST-fluorescein binding to GSH beads, fluorescence, counter-screen; inhibition, % at 10 µM; 1,300 compounds, 2% hits;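 active = inhibition above 50%, about 3 SD of the inhibition seen with non-fluorescent compounds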;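 note: fluorescein maleimide labelled GST captured on 4 micron glutathione beads; higher means more loss of bead fluorescence from quenching or blocked binding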
# PLCgamma1 ctr – PLC-gamma1 inhibition, counter-screen for PLC-beta3 hits; AID 743258; 3,300 compounds, 3.1% hits; inhibition, % at 12.3 µM; purified PLC-gamma1, fluorogenic substrate, fluorescence; shares compounds with PLC-gamma1 inh
# PLCbeta3 conf – human PLC-beta3 inhibition, confirmation; shares compounds with PLC-gamma1 inh; purified PLC-beta3, fluorogenic substrate fluorescence; inhibition, % at 12.3 µM; 3,300 compounds, 1% hits; in the data active = inhibition above about 11%
# Numbers without * were called inactive; / = no result given. Cut-off read from the data, not from the text of the source, unless noted: active = inhibition above about 9.5%; inactive = the rest.
SMILES,PLC-gamma1 inh,Arrestin-AP2 inh,PLC-beta3 inh,HGIII-sPLA2 inh,procasp7 counter,proCasp3 act,Arr-AP2 CP1,GST-FITC bead,others
N#Cc1c(NC(=O)CSc2ncnc3c2cnn3-c2ccccc2Cl)sc2c1CCCC2,-0.9,59.7*,-2.4,1.6,13.2,0.8,-19.1,-0.1,
CCCCCCn1cc(CN2CC(N3CCCCC3)CS2(=O)=O)nn1 (stereo not drawn),2.7,/,1.4,12.7,/,/,/,/,
CCOc1ccc(Cl)cc1S(=O)(=O)N1CCN(c2ccc(F)cc2)CC1,2.7,13.5,0.0,-12.0,1.2,3.3,/,/,
COc1ccc(Cl)cc1NC(=O)COC(=O)C1CC(=O)N(Cc2ccccc2)C1 (stereo not drawn),0.8,57.8*,-5.1,1.3,14.3,7.2,5.0,0.7,
N#Cc1cccc(C(c2nnnn2C2CCCC2)N2CCC(Cc3ccccc3)CC2)c1 (stereo not drawn),5.4,69.2*,2.4,1.3,6.5,-1.0,-12.1,0.2,
O=C(Nc1ccc(F)cc1)Nc1nnc(COc2ccccc2F)s1,11.5*,105.7*,5.5,-20.6,2.3,4.6,-7.8,34.3,PLCgamma1 ctr=-5.4;PLCbeta3 conf=-4.4
CCCCC(=O)NC(c1ccc(OC)cc1)c1ccc2cccnc2c1O (stereo not drawn),-7.0,/,-6.0,10.3,/,/,/,/,
O=C(CC[C@H]1O[C@@H](n2ccc(=O)[nH]c2=O)[C@H](O)[C@@H]1O)N[C@@H](Cc1ccccc1)C(=O)NCC1CCCCC1,3.0,/,-4.1,-1.0,/,/,/,/,
CCCNC(=O)[C@@H]1CCCN1C(=O)C1CCN(S(=O)(=O)c2ccc(C)cc2)CC1,0.8,54.4*,-4.4,4.2,-13.4,0.7,4.7,-2.0,
Cc1ccccc1C(=O)N1CCN(c2ccc(NC(=O)c3ccco3)cc2Cl)CC1,-1.2,-0.4,-3.8,-13.7,2.4,13.1,/,/,
c1ccc2c(c1)C1=NCCN1c1ccccc1-2,-45.9,/,-57.9,4.3,/,/,/,/,
COc1ccc(Br)cc1/C=C1\Oc2ccccc2NC1=O,-58.7,8.9,-79.9,9.1,-2.2,4.3,/,/,
COC(=O)[C@]12C[C@H](CC(=O)NCc3cccc4ccccc34)C(=O)N(Cc3ccc(Cl)cc3Cl)C1=C[C@H](COCc1ccccc1)O[C@@H]2C,-0.2,/,-1.3,-11.7,/,/,/,/,
Cc1ccc(C(=O)OCC(=O)N2CCCC2)cc1,1.1,63.7*,1.7,5.4,6.4,5.9,6.5,-1.2,
CNC(=O)c1c(N)sc2c1CCCCC2,/,/,/,/,-20.6,-9.6,/,/,
COc1cccc(-c2nnc(SCC(=O)OC(C)C)n2-c2ccc(Cl)cc2)c1,0.0,/,-0.4,-5.5,/,/,/,/,
Cc1ccc(/C(COc2ccccc2O)=N\O)cc1,0.4,56.6*,2.3,-38.1,11.6,-0.8,7.9,-0.2,
O=C(Nc1cccc(C(F)(F)F)c1)OC1CCC12CCC(c1ccccc1)CC2 (stereo not drawn),5.9,/,3.1,11.1,/,/,/,/,
CC(C)OC(=O)CSc1nc2c(cc1C#N)CCCCC2,-20.9,11.6,-33.4,-4.1,0.7,3.4,/,/,
Cn1c(=O)c2c(ncn2CC(=O)N2CCN(S(=O)(=O)c3ccccc3)CC2)n(C)c1=O,0.3,57.2*,-10.0,3.6,-10.7,1.6,-2.4,-4.0,
CCc1nc2ccc(C(=O)NCCCn3ccnc3)cn2c1N(C)Cc1ccc(N(C)C)cc1,1.0,/,0.6,-5.4,/,/,/,/,
Cc1ccc(S(=O)(=O)N2CCC(C(=O)N3CCC3)CC2)cc1,2.4,54.3*,-1.3,2.3,11.4,7.3,5.0,-2.5,
O=C(c1ccc(-c2ccc([N+](=O)[O-])cc2)o1)N1CCN(S(=O)(=O)c2cccs2)CC1,-21.1,65.0*,-36.0,4.7,-6.1,-7.5,2.9,-2.9,
Cc1ccc(NC(=O)c2ccc(CSc3nnc(-c4ccncc4)n3C)cc2)cc1,1.6,85.1*,5.5,9.2,6.6,5.4,2.5,7.5,
COCCNC(=O)Cn1nc(-c2ccc(Cl)cc2)c2ccccc2c1=O,11.6*,63.8*,3.3,12.5,8.6,1.3,-4.2,2.6,PLCgamma1 ctr=-3.4;PLCbeta3 conf=-0.6
SMILES,PLC-gamma1 inh,Arrestin-AP2 inh,PLC-beta3 inh,HGIII-sPLA2 inh,procasp7 counter,proCasp3 act,Arr-AP2 CP1,GST-FITC bead,others
Cc1ccc(S(=O)(=O)N2CCCC2)cc1C(=O)NCC(C)(C)N1CCOCC1,2.4,3.7,0.9,0.5,-0.9,-0.7,/,/,
O=c1oc2ccccc2c2c1C(c1ccc(Cl)cc1)Nc1ccc3ccccc3c1-2 (stereo not drawn),-23.2,84.7*,-31.1,0.0,-0.1,-3.7,-5.4,-1.0,
CCn1ccnc1CNC(=O)C1CCC(=O)N(Cc2ccccc2F)C1 (stereo not drawn),0.0,54.2*,-10.0,1.9,-2.9,7.9,-9.3,2.6,
C/C(=N/NC(=S)Nc1cccc(C)c1)c1cccc([N+](=O)[O-])c1,-1.4,11.3,-1.7,-6.0,-9.6,-12.3,/,/,
CCn1c(SCC(=O)Nc2ccccc2-c2ccccc2)nnc1-c1cnccn1,-1.6,/,1.6,0.6,/,/,/,/,
CCCCNC(=O)C1(C(C)=O)CC(C(=O)OCC)=NO1 (stereo not drawn),-2.7,/,2.9,6.3,/,/,/,/,
O=C(c1ccc(S(=O)(=O)NCc2ccco2)cc1)N1CCN(c2ccc(F)cc2)CC1,4.3,58.9*,-4.0,3.3,-6.8,2.0,4.6,-10.0,
COC(=O)c1ccccc1S(=O)(=O)N1CCC(C(=O)NCCC2=CCCCC2)CC1,-0.4,63.4*,5.1,-8.7,5.6,7.1,-5.3,-1.1,
COCCn1c(CN2CCN(c3ccc(OC)cc3)CC2)nc2c1c(=O)n(C)c(=O)n2C,-0.7,9.4,2.2,0.3,16.0,-3.2,/,/,

# Screens from PubChem BioAssay.
